High-throughput results deposited in PubChem BioAssay by Broad Institute.
The entries come from a sample that favours hits as a whole.
S100A4 MyoIIA – blocks human S100A4 binding to myosin IIA peptide. inhibition, % at 10.7 µM. P26447. S100A4/TAMRA-MyoIIA peptide fluorescence polarization. 360,000 compounds, 0.14% hits;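 active = mean inhibition of at least 70% across replicates, with every replicate also reaching that level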
Target sequence (P26447 whole entry, looked up): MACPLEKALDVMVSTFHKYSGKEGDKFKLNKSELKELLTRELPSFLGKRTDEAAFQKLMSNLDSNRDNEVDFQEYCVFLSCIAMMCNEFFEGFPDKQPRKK
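Test system: S100A4 monomer protein. Medium: HEPES buffer with Ca2+, pH 7.2. Reagent: fluorescent myosin IIA peptide, 5 nM. Compound dosing: single-point compound testing. Timing: 5 min between mix addition and reading. Benchmarks: DMSO neutral and TFP positive wells.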
ERAP1 HTS inh – inhibitors of human ERAP1 aminopeptidase; Q9NZ08; recombinant ERAP1, Leu-AMC fluorescence, 60 min; inhibition, % at 10.7 µM; 340,000 compounds, 0.15% hits;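 active = mean replicate inhibition of at least 30%, or all replicates individually reaching that 30% level; inactive = mean below 30% and not every replicate reaching it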
PDI turbidity – PDI (human) enzyme inhibition; 350,000 compounds, 0.052% hits; AID 588391; PDI insulin aggregation turbidity, A650, 90 min; inhibition, % at 10 µM;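 active = mean inhibition across replicates of 30% or more, whatever share of single replicates reach that level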
ERp5 block – blocks human ERp5 reductase activity on insulin. 350,000 compounds, 0.05% hits. AID 651711. inhibition, % at 9.99 µM. Q15084. ERp5 insulin aggregation, absorbance 650 nm, 90 min;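 active = mean replicate inhibition above about 25%, with every replicate also reaching it, limit read from the data, passing the limit was not always enough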
FGF22 binding-1 – shifts melting point of recombinant human FGF22; Q9HCT0; recombinant FGF22 thermal shift, SYPRO orange fluorescence; percent of sucrose octasulfate shift, DMSO zero; activity (Tm shift, normalised), % at 9.99 µM; 340,000 compounds, 1.5% hits; AID 651658;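 active = mean Tm shift, scaled 0 neutral to 100 positive control, at about 1.3% or above, every replicate too, limit read from the data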
Target sequence (Q9HCT0 whole entry, looked up): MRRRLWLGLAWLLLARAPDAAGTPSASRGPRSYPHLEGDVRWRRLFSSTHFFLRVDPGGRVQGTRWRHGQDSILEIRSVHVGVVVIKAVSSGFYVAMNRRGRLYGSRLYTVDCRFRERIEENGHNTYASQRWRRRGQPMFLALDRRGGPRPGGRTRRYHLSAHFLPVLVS
FGF22 binding-2 – binds human FGF22 shifting its melting temperature; thermal shift activity, °C (ΔTm) at 38 µM; shares compounds with FGF22 binding-1; recombinant FGF22 thermal shift, SYPRO orange fluorescence; 1,000 compounds, 2% hits;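 active = fitted rise in melting shift crosses a set limit at or below the top valid dose tested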
TSA no protein – shows thermal shift signal without protein, FGF22 counter-screen | AID 743019 | shares compounds with FGF22 binding-1 | AC50, µM (doses to about 38 µM) | 1,000 compounds, 2% hits | compound-only SYPRO orange thermal shift counter-screen, no protein;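 active = rising signal whose fitted curve reaches the 0.54 level within the top valid dose, showing a melting point, actives reach about 13 µM in these data; inactive = the rest, including activity in the opposite direction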; also: value is where the raw curve crosses a fixed level and not half-maximal
Of the large screens only hits and unclear results are named; the others gave an inactive call (follow-up assays come after a bar, where shown).

NC(=O)C(c1ccc(Cl)cc1)c1ncc(C(F)(F)F)cc1Cl (configuration not stated)	none (no result: S100A4 MyoIIA, ERAP1 HTS inh, ERp5 block, FGF22 binding-1)
CCOc1ccccc1CN1CCN(Cc2ccc(C)o2)CC1CCO (configuration not stated)	none
COc1ccc(CC(=O)NCCc2ccc3c(c2)OCO3)cc1OC	none
CC(=O)N(C)C[C@@H]1Oc2ncc(C#CC(C)(C)O)cc2C(=O)N([C@@H](C)CO)C[C@H]1C	FGF22 binding-1 1.6 (no result: PDI turbidity) | FGF22 binding-2 inactive | TSA no protein inactive
CNC(=O)/C(C#N)=C/c1ccc(-c2ccccc2[N+](=O)[O-])o1	none
Nc1nonc1-n1nnc(C(=O)N/N=C/c2cccnc2)c1CSc1ccc(Cl)cc1	FGF22 binding-1 2.7 | FGF22 binding-2 inactive | TSA no protein inactive
COc1ccc(/C=N/NC(=O)c2cc(-c3ccc4c(c3)OCO4)n[nH]2)cc1OC	FGF22 binding-1 1.5 | FGF22 binding-2 inactive | TSA no protein inactive
C[C@@H]1CN([C@@H](C)CO)C(=O)CCCn2nncc2CO[C@H]1CN(C)Cc1ccccc1C(=O)O	FGF22 binding-1 1.3 (no result: PDI turbidity) | FGF22 binding-2 inactive | TSA no protein inactive
CS(=O)(=O)N1CCCC(C(=O)NCCN2CCC(Cc3ccccc3)CC2)C1 (configuration not stated)	none (no result: S100A4 MyoIIA, ERAP1 HTS inh, ERp5 block, FGF22 binding-1)
C[C@@H]1CN([C@@H](C)CO)C(=O)c2cccc(NS(=O)(=O)c3ccccc3)c2O[C@@H]1CN(C)S(=O)(=O)c1ccc(Cl)cc1	none (no result: S100A4 MyoIIA, ERAP1 HTS inh, PDI turbidity, ERp5 block)
CCOCc1c(C(=O)Nc2ccc(OC)nc2)oc2ccccc12	ERAP1 HTS inh 55
COc1cccc(CN(C)CCCn2cnc3c(OC)ncnc32)c1	none
C=CCC1c2cccc(C(=O)O)c2C(=O)N1c1cccc(OC)c1 (configuration not stated)	FGF22 binding-1 18 | FGF22 binding-2 inactive | TSA no protein inactive
CC(=O)N1[C@H](CO)[C@H](c2ccccc2)[C@H]1CN(C(=O)c1cccc(F)c1)C(C)C	FGF22 binding-1 1.7 (no result: PDI turbidity) | FGF22 binding-2 inactive | TSA no protein inactive
CCCCNC(=S)N=Nc1c(O)[nH]c2ccccc12	none
Cc1noc(C)c1NC(=O)Nc1ccc2c(c1)C(=O)N([C@@H](C)CO)C[C@H](C)[C@@H](CN(C)C(=O)NC1CCCCC1)O2	none (no result: PDI turbidity)
CC(C)C#Cc1cnc2c(c1)C(=O)N([C@@H](C)CO)C[C@H](C)[C@@H](CN(C)C(=O)c1cnccn1)O2	FGF22 binding-1 1.5 (no result: PDI turbidity) | FGF22 binding-2 inactive | TSA no protein inactive
C[C@H]1CN([C@@H](C)CO)C(=O)c2cc(-c3cncnc3)cnc2O[C@H]1CN(C)C(=O)c1ccccc1F	none (no result: PDI turbidity)
O=C(C[C@H]1CC[C@@H](NC(=O)Nc2cc(F)ccc2F)[C@@H](CO)O1)Nc1ccc(-c2ccccc2)cc1	FGF22 binding-1 1.3 (no result: PDI turbidity) | FGF22 binding-2 inactive | TSA no protein inactive
O=C(Nc1ccsc1C(=O)O)c1cccc(C(F)(F)F)c1	FGF22 binding-1 1.5 | FGF22 binding-2 inactive | TSA no protein inactive
O=C(C[C@H]1CC[C@H]2[C@@H](COC[C@H](O)CN2Cc2ccccc2)O1)NCCc1ccccc1	FGF22 binding-1 1.6 (no result: PDI turbidity) | FGF22 binding-2 inactive | TSA no protein inactive
COC(=O)C(C)Sc1nc2c(cnn2-c2ccc(C)cc2)c(=O)[nH]1 (configuration not stated)	none (no result: S100A4 MyoIIA, ERAP1 HTS inh, ERp5 block, FGF22 binding-1)
COC(=O)[C@]12C[C@H](CC(=O)NCCC(C)C)C(=O)N(Cc3ccccc3)C1=C[C@H](C(C)(C)C)O[C@@H]2C	none (no result: PDI turbidity)
CCc1nnc(NC(=O)CN2CCN(Cc3ccc(C)cc3)CC2)s1	FGF22 binding-1 1.7 | FGF22 binding-2 inactive | TSA no protein inactive
CC1=C(C)C(=O)C(N2CCOCC2)=CC1=O	none
CC(C)C#Cc1cnc2c(c1)C(=O)N([C@H](C)CO)C[C@H](C)[C@H](CN(C)C(=O)c1cnccn1)O2	FGF22 binding-1 1.5 (no result: PDI turbidity) | FGF22 binding-2 inactive | TSA no protein inactive
O=C(O)CNC(=O)c1ccc(NC(=O)/C(=C/c2ccccc2)NC(=O)c2ccccc2)cc1	none
C[C@H](CO)N1C[C@H](C)[C@H](CN(C)C(=O)CC2CC2)Oc2ncc(C#CC3(O)CCCC3)cc2C1=O	FGF22 binding-1 1.4 (no result: PDI turbidity) | FGF22 binding-2 inactive | TSA no protein inactive
CCOc1ccc(CN2CCN(CCCn3cccn3)CC2CCO)cc1 (configuration not stated)	none (no result: ERAP1 HTS inh)
O=C(CCc1ccccc1)Nc1ccccc1C(F)(F)F	FGF22 binding-1 44
